# Data: ChEMBL document CHEMBL4825703, “Investigation of 3-sulfamoyl coumarins against cancer-related IX and XII isoforms of human carbonic anhydrase as well as cancer cells leads to the discovery of 2-oxo-2H-benzo[h]chromene-3-sulfonamide - A new caspase-activating proapoptotic agent” (Eur J Med Chem, 2021)
# Activity calls are given as the source filed them. No cut-off for these calls is given here.
# How the values were obtained:
# hTERT-BJ [1] = experiment: Cytotoxicity against human TERT-Bj-5ta cells assessed as reduction in cell viability at 300 uM measured after 24 hrs under CoCl2- induced hypoxic condition by MTT assay relative to control; format: cell-based
# Carbonic anhydrase 9 = Carbonic anhydrase 9 (Homo sapiens, UniProt Q16790); experiment: Inhibition of human carbonic anhydrase 9 assessed as inhibition constant incubated for 15 mins prior to testing by phenol red based stopped-flow CO2 hydration assay
# U-87 MG [2] = experiment: Antiproliferative activity against human U-87 MG cells assessed as cell growth inhibition at 30 to 100 uM measured after 24 hrs under CoCl2-induced hypoxic condition by MTT assay; format: functional, cell-based; conditions: U-87MG ATCC, dose 30-100 µM
# A-431 [3] = experiment: Induction of apoptosis in human A-431 cells assessed as late apoptotic cells at 25 uM incubated for 24 hrs by annexin-V/FITC and propidium iodide based staining based flow cytometry (Rvb= 3.06 %); format: functional
# U-87 MG [4] = experiment: Antiproliferative activity against human U-87 MG cells assessed as cell survival rate at 300 uM measured after 24 hrs under CoCl2-induced hypoxic condition by MTT assay relative to control; format: functional, U-87MG ATCC; conditions: read-out: Survival
# Outline: (§1)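 MTT end-point assay. MTT (5 mg/mL in PBS) added for 4 h, formazan dissolved in DMSO, absorbance read at 560 nm. Viability given as % of untreated control (100%); mean ± SEM of three experiments.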
# A-431 [5] = experiment: Antiproliferative activity against human A-431 cells assessed as reduction in cell viability measured after 24 hrs by MTT assay; conditions: A-431, 24 h
# A-431 [6] = experiment: Antiproliferative activity against human A-431 cells assessed as reduction in cell viability measured after 48 hrs by MTT assay; conditions: A-431, 48 h
# [7] = Antiproliferative activity against human WI-26 AV4 cells assessed as reduction in cell viability measured after 72 hrs by MTT assay; conditions: WI26VA4, 72 h
# A-431 [8] = experiment: Induction of apoptosis in human A-431 cells assessed as dead cells at 15 uM incubated for 24 hrs by annexin-V/FITC and propidium iodide based staining based flow cytometry (Rvb= 0.14 %); format: functional
# A-431 [9] = experiment: Induction of apoptosis in human A-431 cells assessed as dead cells at 25 uM incubated for 24 hrs by annexin-V/FITC and propidium iodide based staining based flow cytometry (Rvb= 0.14 %); format: functional
# A-431 [10] = experiment: Induction of apoptosis in human A-431 cells assessed as late apoptotic cells at 20 uM incubated for 24 hrs by annexin-V/FITC and propidium iodide based staining based flow cytometry (Rvb= 3.06 %); format: functional
# [11] = Antiproliferative activity against human WI-26 AV4 cells assessed as reduction in cell viability measured after 48 hrs by MTT assay; conditions: WI-26 AV4, 48 h
# A-431 [12] = experiment: Induction of apoptosis in human A-431 cells assessed as early apoptotic cells at 15 uM incubated for 24 hrs by annexin-V/FITC and propidium iodide based staining based flow cytometry (Rvb= 6.10 %); format: functional
# A-431 [13] = experiment: Antiproliferative activity against human A-431 cells assessed as cell survival rate at 300 uM measured after 24 hrs under CoCl2-induced hypoxic condition by MTT assay relative to control; format: functional; conditions: read-out: Survival; outline: as §1
# A-431 [14] = experiment: Induction of apoptosis in human A-431 cells assessed as activation of caspase 3/7 measured after 24 hrs by CellEvent caspase 3/7 green detection reagent based assay; format: functional, cell-based
# Outline: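 Subconfluent cells in 6-well plates exposed to compound (5–25) for 24 h at 37 °C, 5% CO₂. Cells washed in PBS and resuspended at 1 × 10^6/mL. CellEvent caspase-3/7 green reagent added at 4 final, incubated 30 min at 37 °C, then analysed by flow cytometry within 20 min.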
# A-431 [15] = experiment: Induction of apoptosis in human A-431 cells assessed as early apoptotic cells at 10 uM incubated for 24 hrs by annexin-V/FITC and propidium iodide based staining based flow cytometry (Rvb= 6.10 %); format: functional
# A-431 [16] = experiment: Induction of apoptosis in human A-431 cells assessed as dead cells at 20 uM incubated for 24 hrs by annexin-V/FITC and propidium iodide based staining based flow cytometry (Rvb= 0.14 %); format: functional
# A-431 [17] = experiment: Induction of apoptosis in human A-431 cells assessed as late apoptotic cells at 5 uM incubated for 24 hrs by annexin-V/FITC and propidium iodide based staining based flow cytometry (Rvb= 3.06 %); format: functional
# A-431 [18] = experiment: Induction of apoptosis in human A-431 cells assessed as early apoptotic cells at 25 uM incubated for 24 hrs by annexin-V/FITC and propidium iodide based staining based flow cytometry (Rvb= 6.10 %); format: functional
# [19] = Antiproliferative activity against human WI-26 AV4 cells assessed as reduction in cell viability measured after 24 hrs by MTT assay; conditions: WI-26 AV4, 24 h
# A-431 [20] = experiment: Antiproliferative activity against human A-431 cells assessed as cell survival rate at 100 uM measured after 24 hrs under CoCl2-induced hypoxic condition by MTT assay relative to control; format: functional; conditions: read-out: Survival; outline: as §1
# Carbonic anhydrase 2 = Carbonic anhydrase 2 (Homo sapiens, UniProt P00918); experiment: Inhibition of human carbonic anhydrase 2 assessed as inhibition constant incubated for 15 mins prior to testing by phenol red based stopped-flow CO2 hydration assay
# hTERT-BJ [21] = experiment: Cytotoxicity against human TERT-Bj-5ta cells assessed as reduction in cell viability at measured after 24 hrs under CoCl2- induced hypoxic condition by MTT assay; format: cell-based
# A-431 [22] = experiment: Induction of apoptosis in human A-431 cells assessed as viable cells at 20 uM incubated for 24 hrs by annexin-V/FITC and propidium iodide based staining based flow cytometry (Rvb= 90.70 %); format: functional; conditions: read-out: Activity
# A-431 [23] = experiment: Induction of apoptosis in human A-431 cells assessed as dead cells at 10 uM incubated for 24 hrs by annexin-V/FITC and propidium iodide based staining based flow cytometry (Rvb= 0.14 %); format: functional
# A-431 [24] = experiment: Induction of apoptosis in human A-431 cells assessed as late apoptotic cells at 15 uM incubated for 24 hrs by annexin-V/FITC and propidium iodide based staining based flow cytometry (Rvb= 3.06 %); format: functional
# A-431 [25] = experiment: Induction of apoptosis in human A-431 cells assessed as viable cells at 25 uM incubated for 24 hrs by annexin-V/FITC and propidium iodide based staining based flow cytometry (Rvb= 90.70 %); format: functional; conditions: read-out: Activity
# A-431 [26] = experiment: Induction of apoptosis in human A-431 cells assessed as viable cells at 5 uM incubated for 24 hrs by annexin-V/FITC and propidium iodide based staining based flow cytometry (Rvb= 90.70 %); format: functional; conditions: read-out: Activity
# A-431 [27] = experiment: Induction of apoptosis in human A-431 cells assessed as viable cells at 10 uM incubated for 24 hrs by annexin-V/FITC and propidium iodide based staining based flow cytometry (Rvb= 90.70 %); format: functional; conditions: read-out: Activity
# A-431 [28] = experiment: Induction of apoptosis in human A-431 cells assessed as dead cells at 5 uM incubated for 24 hrs by annexin-V/FITC and propidium iodide based staining based flow cytometry (Rvb= 0.14 %); format: functional
# A-431 [29] = experiment: Induction of apoptosis in human A-431 cells assessed as late apoptotic cells at 10 uM incubated for 24 hrs by annexin-V/FITC and propidium iodide based staining based flow cytometry (Rvb= 3.06 %); format: functional
# A-431 [30] = experiment: Induction of apoptosis in human A-431 cells assessed as early apoptotic cells at 5 uM incubated for 24 hrs by annexin-V/FITC and propidium iodide based staining based flow cytometry (Rvb= 6.10 %); format: functional
# A-431 [31] = experiment: Induction of apoptosis in human A-431 cells assessed as viable cells at 15 uM incubated for 24 hrs by annexin-V/FITC and propidium iodide based staining based flow cytometry (Rvb= 90.70 %); format: functional; conditions: read-out: Activity
# A-431 [32] = experiment: Induction of apoptosis in human A-431 cells assessed as early apoptotic cells at 20 uM incubated for 24 hrs by annexin-V/FITC and propidium iodide based staining based flow cytometry (Rvb= 6.10 %); format: functional
# A-431 [33] = experiment: Antiproliferative activity against human A-431 cells assessed as reduction in cell viability measured after 72 hrs by MTT assay; conditions: A-431, 72 h
# RT-4 = experiment: Antiproliferative activity against human RT-4 cells assessed as cell survival rate at 300 uM measured after 24 hrs under CoCl2-induced hypoxic condition by MTT assay relative to control; format: functional; conditions: read-out: Survival; outline: as §1
structure (smiles),measurement,setting,value
CCOc1cccc2cc(S(N)(=O)=O)c(=O)oc12,Activity,hTERT-BJ [1],55.97%
same,Ki,Carbonic anhydrase 9,0.0515 µM
same,growth inhibition (GI),U-87 MG [2],inactive
NS(=O)(=O)c1cc2cc(F)ccc2oc1=O,Ki,Carbonic anhydrase 9,0.0326 µM
same,growth inhibition (GI),U-87 MG [2],inactive
Cc1cc(C)c2cc(S(N)(=O)=O)c(=O)oc2c1,Ki,Carbonic anhydrase 9,0.825 µM
same,growth inhibition (GI),U-87 MG [2],inactive
NS(=O)(=O)c1cc2c(ccc3ccccc32)oc1=O,Activity,A-431 [3],2.31%
same,viability at 300 µM,U-87 MG [4],67.9%
same,IC50,A-431 [5],9.73 µM
same,IC50,A-431 [6],25.9 µM
same,IC50,[7],> 350 µM
same,Activity,A-431 [8],0.24%
same,Ki,Carbonic anhydrase 9,6.37 µM
same,growth inhibition (GI),U-87 MG [2],inactive
same,Activity,A-431 [9],0.41%
same,Activity,A-431 [10],2.65%
same,IC50,[11],84.5 µM
same,Activity,A-431 [12],12.52%
same,viability at 300 µM,A-431 [13],23.4%
same,Activity,A-431 [14],Dose-Dependent Effect
same,Activity,A-431 [15],9.25%
same,Activity,A-431 [16],0.25%
same,Activity,A-431 [17],2.79%
same,Activity,A-431 [18],18.56%
same,IC50,[19],41.7 µM
same,viability at 100 µM,A-431 [20],73%
same,Ki,Carbonic anhydrase 2,> 100 µM
same,Activity,hTERT-BJ [21],Non-Toxic
same,viability at 20 µM,A-431 [22],81.2%
same,Activity,A-431 [23],0.34%
same,Activity,A-431 [24],1.7%
same,viability at 25 µM,A-431 [25],78.7%
same,viability at 5 µM,A-431 [26],92.8%
same,viability at 10 µM,A-431 [27],88.4%
same,Activity,A-431 [28],0.48%
same,Activity,A-431 [29],1.99%
same,Activity,A-431 [30],3.89%
same,viability at 15 µM,A-431 [31],85.5%
same,Activity,A-431 [32],15.93%
same,IC50,A-431 [33],70.1 µM
NS(=O)(=O)c1cc2cc(O)ccc2oc1=O,Activity,hTERT-BJ [1],65.75%
same,Ki,Carbonic anhydrase 9,0.0664 µM
same,growth inhibition (GI),U-87 MG [2],inactive
COc1cccc2oc(=O)c(S(N)(=O)=O)cc12,Ki,Carbonic anhydrase 9,2.98 µM
same,growth inhibition (GI),U-87 MG [2],inactive
NS(=O)(=O)c1cc2cc(Cl)ccc2oc1=O,IC50,A-431 [5],51.9 µM
same,IC50,A-431 [6],29.1 µM
same,IC50,[7],5.87 µM
same,Ki,Carbonic anhydrase 9,0.177 µM
same,growth inhibition (GI),U-87 MG [2],inactive
same,IC50,[11],45.1 µM
same,viability at 300 µM,A-431 [13],36.5%
same,IC50,[19],89.2 µM
same,Activity,hTERT-BJ [21],Non-Toxic
same,viability at 300 µM,RT-4,19.7%
same,IC50,A-431 [33],57.8 µM
NS(=O)(=O)c1cc2cccc(F)c2oc1=O,viability at 300 µM,U-87 MG [4],57.9%
same,Ki,Carbonic anhydrase 9,0.0411 µM
same,growth inhibition (GI),U-87 MG [2],inactive
COc1ccc2cc(S(N)(=O)=O)c(=O)oc2c1,Ki,Carbonic anhydrase 9,0.0405 µM
same,growth inhibition (GI),U-87 MG [2],inactive
